From ChEMBL document CHEMBL3872218, “Synthesis and T-type calcium channel-blocking effects of aryl(1,5-disubstituted-pyrazol-3-yl)methyl sulfonamides for neuropathic pain treatment” (Eur J Med Chem, 2016)

What was measured:
Rattus norvegicus [1] = assay: Antineuropathic pain activity in rat spinal nerve ligation model assessed as effect on mechanical allodynia by measuring frequency of paw withdrawal at 100 mg/kg, po measured at 1 hr relative to control; assay type: functional
Summary of the method: (§1)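 Spinal nerve ligation rats tested 2 weeks after nerve surgery, 100 mg/kg oral, n = 4 per group. Behaviour re-tested at 1, 3 and 5 h after dosing. Mechanical allodynia: von Frey filament applied five times, every 3–4 s, to the hind paw on a wire mesh floor. Cold allodynia: acetone applied to the plantar hind paw on a metal mesh floor.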

[2] = AUClast in Sprague-Dawley rat at 10 mg/kg, po; assay type: ADME, organism-based; design: dose 10 mg/kg, route oral, time 0 - last; conditions: in vivo
[3] = AUC (0 to infinity) in Sprague-Dawley rat at 10 mg/kg, po; assay type: ADME, organism-based; design: dose 10 mg/kg, time infinity, route oral; conditions: in vivo
[4] = Mean residence time in Sprague-Dawley rat at 10 mg/kg, iv; assay type: ADME, organism-based; conditions: in vivo
[5] = Cmax in Sprague-Dawley rat at 10 mg/kg, po; assay type: ADME, organism-based; design: dose 10 mg/kg, route oral; conditions: in vivo
[6] = molecular target: Voltage-gated inwardly rectifying potassium channel KCNH2 (Homo sapiens, UniProt Q12809); assay: Inhibition of human ERG expressed in CHOK1 cells by whole-cell patch clamp method; assay type: cell-based, CHO-K1
Chain of Voltage-gated inwardly rectifying potassium channel KCNH2 (Q12809 whole entry): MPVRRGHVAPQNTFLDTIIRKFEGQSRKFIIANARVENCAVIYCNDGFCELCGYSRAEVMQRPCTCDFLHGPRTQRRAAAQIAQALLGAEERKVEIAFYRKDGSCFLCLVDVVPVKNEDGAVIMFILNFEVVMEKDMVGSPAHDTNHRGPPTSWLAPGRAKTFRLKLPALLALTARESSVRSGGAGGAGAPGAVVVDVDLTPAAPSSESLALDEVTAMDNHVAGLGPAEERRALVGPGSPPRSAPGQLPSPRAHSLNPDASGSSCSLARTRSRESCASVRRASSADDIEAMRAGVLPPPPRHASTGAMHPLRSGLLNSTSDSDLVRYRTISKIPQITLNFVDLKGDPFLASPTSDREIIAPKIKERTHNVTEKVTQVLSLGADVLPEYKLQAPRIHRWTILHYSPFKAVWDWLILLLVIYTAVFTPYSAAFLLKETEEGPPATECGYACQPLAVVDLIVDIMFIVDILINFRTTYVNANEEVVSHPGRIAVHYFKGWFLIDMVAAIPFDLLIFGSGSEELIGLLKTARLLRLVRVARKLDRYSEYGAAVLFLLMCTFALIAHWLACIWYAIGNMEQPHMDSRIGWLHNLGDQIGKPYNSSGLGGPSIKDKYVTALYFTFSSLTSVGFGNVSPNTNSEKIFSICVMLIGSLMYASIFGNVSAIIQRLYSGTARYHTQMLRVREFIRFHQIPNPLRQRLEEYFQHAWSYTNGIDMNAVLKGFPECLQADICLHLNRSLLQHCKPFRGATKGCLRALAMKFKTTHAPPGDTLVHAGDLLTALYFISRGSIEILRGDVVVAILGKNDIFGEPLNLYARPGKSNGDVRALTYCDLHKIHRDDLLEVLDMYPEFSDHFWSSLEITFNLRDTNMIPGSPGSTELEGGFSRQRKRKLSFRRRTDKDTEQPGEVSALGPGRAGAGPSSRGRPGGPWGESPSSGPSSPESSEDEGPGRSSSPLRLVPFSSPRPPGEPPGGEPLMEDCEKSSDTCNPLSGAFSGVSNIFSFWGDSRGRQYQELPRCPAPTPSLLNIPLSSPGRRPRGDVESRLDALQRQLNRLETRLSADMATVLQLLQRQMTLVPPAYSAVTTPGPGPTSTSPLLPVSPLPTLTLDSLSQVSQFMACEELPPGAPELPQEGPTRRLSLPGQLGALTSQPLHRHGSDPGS

[7] = molecular target: Voltage-dependent T-type calcium channel subunit alpha-1G (Homo sapiens, UniProt O43497); assay: Inhibition of Cav3.1 alpha1G (unknown origin) expressed in HEK293 cells assessed as decrease in KCl-induced depolarization mediated intracellular Ca2+ level at 10 uM by fluo3/AM based high throughput screening assay relative to control; assay type: cell-based
Chain of Voltage-dependent T-type calcium channel subunit alpha-1G (O43497 whole entry): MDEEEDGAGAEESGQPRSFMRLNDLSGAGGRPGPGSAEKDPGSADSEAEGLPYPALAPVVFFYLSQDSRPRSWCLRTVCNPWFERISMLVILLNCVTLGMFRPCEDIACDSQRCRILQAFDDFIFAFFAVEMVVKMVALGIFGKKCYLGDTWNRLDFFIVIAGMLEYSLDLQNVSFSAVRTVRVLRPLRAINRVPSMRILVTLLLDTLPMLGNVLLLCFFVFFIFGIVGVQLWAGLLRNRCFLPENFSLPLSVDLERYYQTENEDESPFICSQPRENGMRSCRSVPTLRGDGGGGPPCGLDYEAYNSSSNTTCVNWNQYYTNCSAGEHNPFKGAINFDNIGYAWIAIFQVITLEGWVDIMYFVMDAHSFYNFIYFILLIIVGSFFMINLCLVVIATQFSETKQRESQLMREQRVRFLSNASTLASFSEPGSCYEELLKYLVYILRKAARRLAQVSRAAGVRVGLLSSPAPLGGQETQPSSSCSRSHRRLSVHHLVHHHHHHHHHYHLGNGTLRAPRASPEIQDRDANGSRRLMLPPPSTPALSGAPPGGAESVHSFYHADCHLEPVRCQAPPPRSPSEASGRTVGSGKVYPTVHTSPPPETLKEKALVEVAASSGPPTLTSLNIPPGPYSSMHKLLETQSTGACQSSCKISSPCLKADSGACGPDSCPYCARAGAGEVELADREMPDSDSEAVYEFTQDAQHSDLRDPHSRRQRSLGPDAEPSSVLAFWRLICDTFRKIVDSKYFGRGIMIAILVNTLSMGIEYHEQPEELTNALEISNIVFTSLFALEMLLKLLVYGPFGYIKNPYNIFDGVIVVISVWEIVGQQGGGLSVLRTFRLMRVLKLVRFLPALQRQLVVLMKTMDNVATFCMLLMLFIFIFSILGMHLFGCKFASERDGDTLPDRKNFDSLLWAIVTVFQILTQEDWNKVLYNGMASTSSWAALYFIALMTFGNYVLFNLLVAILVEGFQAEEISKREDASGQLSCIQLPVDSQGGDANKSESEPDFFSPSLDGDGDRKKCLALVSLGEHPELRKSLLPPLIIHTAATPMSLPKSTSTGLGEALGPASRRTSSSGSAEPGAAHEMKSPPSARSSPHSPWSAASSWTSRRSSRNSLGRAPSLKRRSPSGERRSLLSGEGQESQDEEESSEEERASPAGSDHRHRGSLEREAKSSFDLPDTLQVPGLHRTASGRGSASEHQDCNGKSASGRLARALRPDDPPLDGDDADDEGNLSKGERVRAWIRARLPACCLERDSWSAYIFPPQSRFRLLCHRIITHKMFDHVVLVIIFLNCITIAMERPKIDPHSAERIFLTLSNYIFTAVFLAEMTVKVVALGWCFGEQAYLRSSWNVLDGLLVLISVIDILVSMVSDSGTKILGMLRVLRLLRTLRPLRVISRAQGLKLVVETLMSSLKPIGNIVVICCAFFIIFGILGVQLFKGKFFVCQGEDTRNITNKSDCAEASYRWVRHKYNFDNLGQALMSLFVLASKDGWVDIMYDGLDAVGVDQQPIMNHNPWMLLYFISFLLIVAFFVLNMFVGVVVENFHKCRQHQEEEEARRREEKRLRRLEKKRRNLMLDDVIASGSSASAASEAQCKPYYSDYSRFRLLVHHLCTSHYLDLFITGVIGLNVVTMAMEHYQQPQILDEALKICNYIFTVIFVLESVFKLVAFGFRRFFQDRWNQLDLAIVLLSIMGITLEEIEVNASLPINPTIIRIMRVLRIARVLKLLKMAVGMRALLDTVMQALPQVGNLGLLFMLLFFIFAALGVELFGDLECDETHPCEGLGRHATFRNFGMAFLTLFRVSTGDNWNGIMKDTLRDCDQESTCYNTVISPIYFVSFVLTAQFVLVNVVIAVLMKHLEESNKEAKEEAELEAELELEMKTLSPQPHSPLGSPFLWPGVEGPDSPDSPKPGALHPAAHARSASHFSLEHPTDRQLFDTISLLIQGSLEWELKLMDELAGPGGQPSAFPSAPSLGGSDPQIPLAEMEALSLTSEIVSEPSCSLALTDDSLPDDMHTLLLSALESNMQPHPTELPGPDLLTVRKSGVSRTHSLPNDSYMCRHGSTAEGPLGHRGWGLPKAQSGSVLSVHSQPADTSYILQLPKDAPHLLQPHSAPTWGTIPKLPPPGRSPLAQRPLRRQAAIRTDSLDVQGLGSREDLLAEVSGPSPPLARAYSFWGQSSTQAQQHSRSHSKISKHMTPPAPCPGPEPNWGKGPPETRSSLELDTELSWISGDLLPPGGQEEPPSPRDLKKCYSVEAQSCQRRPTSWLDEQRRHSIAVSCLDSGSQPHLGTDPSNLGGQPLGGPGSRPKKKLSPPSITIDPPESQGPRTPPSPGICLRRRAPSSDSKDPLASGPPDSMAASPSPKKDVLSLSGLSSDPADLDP
Summary of the method: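 HEK293 cells stably expressing Cav3.1 or Cav3.2 plated at 4 × 10⁴ cells/well and used the next day. Loaded 60 min at room temperature with […] fluo3/AM plus 0.001% Pluronic F-127 in HEPES-buffered saline (1.8 mM CaCl₂, pH 7.4). Ca²⁺ fluorescence read on FDSS6000 as % inhibition, compound at […].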

Rattus norvegicus [8] = assay: Antineuropathic pain activity in rat spinal nerve ligation model assessed as effect on cold allodynia by measuring frequency of paw withdrawal at 100 mg/kg, po measured at 3 hrs relative to gabapentin; assay type: functional; summary of the method: as §1
[9] = Plasma concentration in Sprague-Dawley rat at 10 mg/kg, iv at 2 hrs post dose; assay type: ADME, organism-based
[10] = Terminal half life in Sprague-Dawley rat at 10 mg/kg, iv; assay type: ADME, organism-based; conditions: in vivo, read-out: beta t1/2
Rattus norvegicus [11] = assay: Antineuropathic pain activity in rat spinal nerve ligation model assessed as effect on cold allodynia by measuring frequency of paw withdrawal at 100 mg/kg, po measured at 3 hrs relative to control; assay type: functional; summary of the method: as §1
CYP2D6 = CYP2D6 (Homo sapiens, UniProt P10635); assay: Inhibition of human CYP2D6 assessed as remaining activity at 10 uM using vivid CYP450 substrate measured after 15 mins by fluorescence assay relative to quinidine; assay type: ADME; conditions: probe vivid CYP450 substrate, read-out: Activity
Chain of CYP2D6 (P10635 whole entry, canonical isoform): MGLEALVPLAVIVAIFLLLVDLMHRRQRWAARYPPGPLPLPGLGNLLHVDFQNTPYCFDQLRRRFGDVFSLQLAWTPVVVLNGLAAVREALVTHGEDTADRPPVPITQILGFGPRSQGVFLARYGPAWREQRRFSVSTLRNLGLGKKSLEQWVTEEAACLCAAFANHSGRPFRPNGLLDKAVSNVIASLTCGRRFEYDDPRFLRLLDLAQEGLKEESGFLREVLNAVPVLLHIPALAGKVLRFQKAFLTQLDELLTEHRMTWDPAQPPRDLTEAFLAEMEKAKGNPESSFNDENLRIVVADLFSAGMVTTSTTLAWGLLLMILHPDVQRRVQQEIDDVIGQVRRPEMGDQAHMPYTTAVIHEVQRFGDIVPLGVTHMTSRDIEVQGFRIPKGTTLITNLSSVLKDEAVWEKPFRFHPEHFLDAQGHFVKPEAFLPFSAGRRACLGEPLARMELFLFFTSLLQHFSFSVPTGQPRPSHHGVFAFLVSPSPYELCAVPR
Summary of the method: (§2)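 Vivid fluorescence CYP assay: test compound at […] in water, mixed with BACULOSOMES master pre-mix and regeneration system, preincubated 15 min at 37 °C. Reaction started with Vivid substrate and NADPH. Remaining activity read by fluorescence as % of control, triplicate, mean ± SD. Isoform-specific reference inhibitors: α-naphthoflavone (1A2), sulfaphenazole (2C9), quinidine (2D6), ketoconazole (3A4).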

[12] = Terminal half life in Sprague-Dawley rat at 10 mg/kg, po; assay type: ADME, organism-based; conditions: in vivo, read-out: beta t1/2
[13] = Apparent volume of distribution at steady state in Sprague-Dawley rat at 10 mg/kg, iv; assay type: ADME, organism-based; conditions: in vivo, read-out: Vdss(app)
CYP3A4 = CYP3A4 (Homo sapiens, UniProt P08684); assay: Inhibition of human CYP3A4 assessed as remaining activity at 10 uM using vivid CYP450 substrate measured after 15 mins by fluorescence assay relative to ketoconazole; assay type: ADME; conditions: probe vivid CYP450 substrate, read-out: Activity; summary of the method: as §2
Chain of CYP3A4 (P08684 whole entry): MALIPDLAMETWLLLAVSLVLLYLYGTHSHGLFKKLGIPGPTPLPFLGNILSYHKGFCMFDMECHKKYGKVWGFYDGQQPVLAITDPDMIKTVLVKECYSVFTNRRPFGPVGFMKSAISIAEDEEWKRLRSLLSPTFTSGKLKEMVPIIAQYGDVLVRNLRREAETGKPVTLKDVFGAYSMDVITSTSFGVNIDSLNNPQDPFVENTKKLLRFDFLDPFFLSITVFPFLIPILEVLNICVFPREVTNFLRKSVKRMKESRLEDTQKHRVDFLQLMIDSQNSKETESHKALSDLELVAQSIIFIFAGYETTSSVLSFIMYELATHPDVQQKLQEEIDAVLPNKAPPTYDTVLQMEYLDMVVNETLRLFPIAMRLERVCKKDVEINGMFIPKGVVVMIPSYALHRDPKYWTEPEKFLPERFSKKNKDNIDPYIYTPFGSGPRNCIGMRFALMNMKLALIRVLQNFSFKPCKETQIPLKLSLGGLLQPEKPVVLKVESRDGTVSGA

Rattus norvegicus [14] = assay: Antineuropathic pain activity in rat spinal nerve ligation model assessed as effect on mechanical allodynia by measuring frequency of paw withdrawal at 100 mg/kg, po measured at 5 hrs relative to gabapentin; assay type: functional; summary of the method: as §1
[15] = Ratio of drug level in brain to plasma in Sprague-Dawley rat at 10 mg/kg, iv at 2 hrs post dose; assay type: ADME, organism-based; conditions: read-out: BPR

CC(C)Cc1cc(CNS(=O)(=O)c2cccc(F)c2)nn1-c1ccccc1
MPE (Rattus norvegicus [1]): 1.63%
AUC(0-t) [2]: 164 ng·h/mL
AUC(0-inf) [3]: 168 ng·h/mL
MRT [4]: 58 min
Cmax [5]: 70 ng/mL
IC50 [6]: 14.5 µM
inhibition [7]: 64.1%
MPE (Rattus norvegicus [8]): 91.75%
concentration at 2 h [9]: 270 ng/mL
half-life [10]: 55.7 min
MPE (Rattus norvegicus [11]): 73.87%
activity at 0.25 h, 10 µM (CYP2D6): 204%
half-life [12]: 66.8 min
Vd [13]: 4.95 L/kg
activity at 0.25 h, 10 µM (CYP3A4): 80.1%
MPE (Rattus norvegicus [14]): 43.02%
Kp at 2 h [15]: 1.4
